Source: ChEMBL document CHEMBL1127808, “Structure-distribution relationships for metal-labeled myocardial imaging agents: comparison of a series of cationic gallium (III) complexes with hexadentate bis(salicylaldimine) ligands” (J Med Chem, 1994)

How the values were obtained:
Type in all cases: functional
Rattus norvegicus [1] = test: Retention of tracer Gallium in blood of rats after intravenous administration and Gallium-67 Bis(salicylaldimine) after 120 min
Summary of the method: (§1)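 Male Sprague-Dawley rats under ether anesthesia received a femoral vein bolus of no-carrier-added 67Ga complex (1–3 μCi, 0.1–0.2 mL; 5% ethanol in 0.16 M NaCl with 5–10% propylene glycol, filtered 0.2 μm). Injected dose was found by weighing the syringe. Rats were decapitated at 1 or 120 min. Organs were blotted, weighed and gamma counted against an injectate standard, giving percent injected dose per organ. Blood was taken as 7% of body mass. Mean ± SD, n = 3–4.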

Rattus norvegicus [2] = test: Retention of tracer Gallium in blood of rats after intravenous administration and Gallium-67 Bis(salicylaldimine) after 1 min; summary of the method: as §1
Rattus norvegicus [3] = test: Retention of tracer Gallium in heart of rats after intravenous administration and Gallium-67 Bis(salicylaldimine) after 120 min; summary of the method: as §1
Rattus norvegicus [4] = test: Retention of tracer Gallium in heart of rats after intravenous administration and Gallium-67 Bis(salicylaldimine) after 1 min; summary of the method: as §1
Rattus norvegicus [5] = test: Retention of tracer Gallium in kidney of rats after intravenous administration and Gallium-67 Bis(salicylaldimine) after 1 min; summary of the method: as §1
Rattus norvegicus [6] = test: Retention of tracer Gallium in liver of rats after intravenous administration and Gallium-67 Bis(salicylaldimine) after 1 min; summary of the method: as §1
Rattus norvegicus [7] = test: Retention of tracer Gallium in lung of rats after intravenous administration and Gallium-67 Bis(salicylaldimine) after 120 min; summary of the method: as §1
Rattus norvegicus [8] = test: Retention of tracer Gallium in liver of rats after intravenous administration and Gallium-67 Bis(salicylaldimine) after 120 min; summary of the method: as §1
Rattus norvegicus [9] = test: Retention of tracer Gallium in lung of rats after intravenous administration and Gallium-67 Bis(salicylaldimine) after 1 min; summary of the method: as §1
[10] = Ratio of retention of tracer Gallium in Heart to blood was determined after intravenous administration to rats after 120 min
Summary of the method: (§2)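 Heart-to-liver and heart-to-blood ratios were calculated from percent injected dose per gram of tissue. No-carrier-added 67Ga complex (1–3 μCi, 0.1–0.2 mL) in 5% ethanol/saline with 5–10% propylene glycol, radiochemical purity >98%, was given as a femoral vein bolus to male Sprague-Dawley rats under ether anesthesia. Rats were decapitated at 1, 15 or 120 min and tissues gamma counted. Mean ± SD, n = 3–4.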

[11] = Ratio of retention of tracer Gallium in Heart to Liver was determined after intravenous administration to rats after 120 min; summary of the method: as §2
[12] = Ratio of retention of tracer Gallium in Heart to Liver was determined after intravenous administration to rats after 15 min; summary of the method: as §2
[13] = Ratio of retention of tracer Gallium in Heart to Liver was determined after intravenous administration to rats after 1 min; summary of the method: as §2
[14] = Ratio of retention of tracer Gallium in Heart to blood was determined after intravenous administration to rats after 15 min; summary of the method: as §2
[15] = Ratio of retention of tracer Gallium in Heart to blood was determined after intravenous administration to rats after 1 min; summary of the method: as §2
Rattus norvegicus [16] = test: Retention of tracer Gallium in kidney of rats after intravenous administration and Gallium-67 Bis(salicylaldimine) after 120 min; summary of the method: as §1
Rattus norvegicus [17] = test: Retention of tracer Gallium in kidney of rats after intravenous administration and Gallium-67 Bis(salicylaldimine) after 120 min was determined; summary of the method: as §1
Rattus norvegicus [18] = test: Retention of tracer Gallium in kidney of rats after intravenous administration and Gallium-67 Bis(salicylaldimine) after 1 min was determined; summary of the method: as §1

COc1ccc(O)c(/C=N/CCCNCCNCCC/N=C/c2cc(OC)ccc2O)c1
Injected dose (Rattus norvegicus [1]): 1.11% | Injected dose (Rattus norvegicus [2]): 7.55% | Injected dose (Rattus norvegicus [3]): 0.23% | Injected dose (Rattus norvegicus [4]): 0.34% | Injected dose (Rattus norvegicus [5]): 7.64% | Injected dose (Rattus norvegicus [6]): 26.5% | Injected dose (Rattus norvegicus [7]): 0.18% | Injected dose (Rattus norvegicus [8]): 6.8% | Injected dose (Rattus norvegicus [9]): 0.79% | Ratio [10]: 4.3 | Ratio [11]: 0.42 | Ratio [12]: 0.19 | Ratio [13]: 0.15 | Ratio [14]: 2.6 | Ratio [15]: 0.89 | Injected dose (Rattus norvegicus [16]): 1.19%

COc1cc(O)c(/C=N/CCCNCCNCCC/N=C/c2c(O)cc(OC)cc2OC)c(OC)c1
Injected dose (Rattus norvegicus [1]): 0.33% | Injected dose (Rattus norvegicus [2]): 8.49% | Injected dose (Rattus norvegicus [3]): 0.86% | Injected dose (Rattus norvegicus [4]): 1.04% | Injected dose (Rattus norvegicus [5]): 5.26% | Injected dose (Rattus norvegicus [6]): 43% | Injected dose (Rattus norvegicus [7]): 0.52% | Injected dose (Rattus norvegicus [8]): 3.1% | Injected dose (Rattus norvegicus [9]): 0.92% | Ratio [10]: 45.6 | Ratio [11]: 4.1 | Ratio [12]: 0.56 | Ratio [13]: 0.32 | Ratio [14]: 18.1 | Ratio [15]: 2.3 | Injected dose (Rattus norvegicus [16]): 2.17%

COc1cc(C)c(/C=N/CCCNCCNCCC/N=C/c2c(C)cc(OC)cc2O)c(O)c1
Injected dose (Rattus norvegicus [1]): 0.43% | Injected dose (Rattus norvegicus [2]): 5.94% | Injected dose (Rattus norvegicus [3]): 1.03% | Injected dose (Rattus norvegicus [4]): 1.08% | Injected dose (Rattus norvegicus [5]): 5.39% | Injected dose (Rattus norvegicus [6]): 28.8% | Injected dose (Rattus norvegicus [7]): 0.55% | Injected dose (Rattus norvegicus [8]): 3.4% | Injected dose (Rattus norvegicus [9]): 0.88% | Ratio [10]: 45.1 | Ratio [11]: 3.6 | Ratio [13]: 0.45 | Ratio [15]: 3.4 | Injected dose (Rattus norvegicus [16]): 1.94%

COc1cc(O)c(/C=N\CC(C)(C)CNCCNCC(C)(C)C/N=C/c2c(O)cc(OC)cc2OC)c(OC)c1
Injected dose (Rattus norvegicus [1]): 0.45% | Injected dose (Rattus norvegicus [2]): 18.8% | Injected dose (Rattus norvegicus [3]): 1.01% | Injected dose (Rattus norvegicus [4]): 1.03% | Injected dose (Rattus norvegicus [5]): 8.33% | Injected dose (Rattus norvegicus [6]): 50.6% | Injected dose (Rattus norvegicus [7]): 0.64% | Injected dose (Rattus norvegicus [8]): 3.9% | Injected dose (Rattus norvegicus [9]): 1.63% | Ratio [10]: 44.5 | Ratio [11]: 3.24 | Ratio [12]: 0.32 | Ratio [13]: 0.23 | Ratio [14]: 9.6 | Ratio [15]: 1.1 | Injected dose (Rattus norvegicus [16]): 5.4%

COc1ccc(/C=N/CCCNCCNCCC/N=C/c2ccc(OC)cc2O)c(O)c1
Injected dose (Rattus norvegicus [1]): 0.42% | Injected dose (Rattus norvegicus [2]): 4.44% | Injected dose (Rattus norvegicus [3]): 0.65% | Injected dose (Rattus norvegicus [4]): 0.67% | Injected dose (Rattus norvegicus [5]): 8.42% | Injected dose (Rattus norvegicus [6]): 25.2% | Injected dose (Rattus norvegicus [7]): 0.38% | Injected dose (Rattus norvegicus [8]): 5.1% | Injected dose (Rattus norvegicus [9]): 1.05% | Ratio [10]: 30.6 | Ratio [11]: 1.6 | Ratio [12]: 0.62 | Ratio [13]: 0.32 | Ratio [14]: 17.6 | Ratio [15]: 2.99 | Injected dose (Rattus norvegicus [16]): 1.69%

COc1cc(O)c(/C=N/CCCNCCNCCC/N=C/c2cc(C)c(OC)cc2O)cc1C
Injected dose (Rattus norvegicus [1]): 0.61% | Injected dose (Rattus norvegicus [2]): 7.79% | Injected dose (Rattus norvegicus [3]): 0.89% | Injected dose (Rattus norvegicus [4]): 0.88% | Injected dose (Rattus norvegicus [17]): 2.74% | Injected dose (Rattus norvegicus [18]): 5.14% | Injected dose (Rattus norvegicus [6]): 39.5% | Injected dose (Rattus norvegicus [7]): 0.42% | Injected dose (Rattus norvegicus [8]): 5.3% | Injected dose (Rattus norvegicus [9]): 0.79% | Ratio [10]: 30 | Ratio [11]: 1.92 | Ratio [13]: 0.14 | Ratio [15]: 2.1

CCN(CC)c1ccc(/C=N/CCCNCCNCCC/N=C/c2ccc(N(CC)CC)cc2O)c(O)c1
Injected dose (Rattus norvegicus [1]): 1.27% | Injected dose (Rattus norvegicus [2]): 11.1% | Injected dose (Rattus norvegicus [3]): 0.65% | Injected dose (Rattus norvegicus [4]): 0.69% | Injected dose (Rattus norvegicus [5]): 6.33% | Injected dose (Rattus norvegicus [6]): 38.1% | Injected dose (Rattus norvegicus [7]): 0.67% | Injected dose (Rattus norvegicus [8]): 9.7% | Injected dose (Rattus norvegicus [9]): 1.26% | Ratio [10]: 9.2 | Ratio [11]: 0.86 | Ratio [12]: 0.28 | Ratio [13]: 0.24 | Ratio [14]: 4.5 | Ratio [15]: 1.22 | Injected dose (Rattus norvegicus [16]): 4.67%

CCN(CC)c1ccc(/C=N\CC(C)(C)CNCCNCC(C)(C)C/N=C/c2ccc(N(CC)CC)cc2O)c(O)c1
Injected dose (Rattus norvegicus [1]): 1.06% | Injected dose (Rattus norvegicus [2]): 30.6% | Injected dose (Rattus norvegicus [3]): 0.4% | Injected dose (Rattus norvegicus [4]): 0.66% | Injected dose (Rattus norvegicus [5]): 4.25% | Injected dose (Rattus norvegicus [6]): 47% | Injected dose (Rattus norvegicus [7]): 1.31% | Injected dose (Rattus norvegicus [8]): 11.1% | Injected dose (Rattus norvegicus [9]): 5.3% | Ratio [10]: 8.1 | Ratio [11]: 0.5 | Ratio [12]: 0.13 | Ratio [13]: 0.17 | Ratio [14]: 1.9 | Ratio [15]: 0.45 | Injected dose (Rattus norvegicus [16]): 5.17%

Oc1ccccc1/C=N/CCCNCCNCCC/N=C/c1ccccc1O
Injected dose (Rattus norvegicus [1]): 0.64% | Injected dose (Rattus norvegicus [2]): 4.21% | Injected dose (Rattus norvegicus [3]): 0.41% | Injected dose (Rattus norvegicus [4]): 0.45% | Injected dose (Rattus norvegicus [5]): 9.84% | Injected dose (Rattus norvegicus [6]): 26.7% | Injected dose (Rattus norvegicus [7]): 0.28% | Injected dose (Rattus norvegicus [8]): 5.3% | Injected dose (Rattus norvegicus [9]): 1% | Ratio [10]: 12.2 | Ratio [11]: 0.9 | Ratio [12]: 0.51 | Ratio [13]: 0.2 | Ratio [14]: 8.3 | Ratio [15]: 2.15 | Injected dose (Rattus norvegicus [16]): 1.4%

CCOc1cc(C)c(/C=N/CCCNCCNCCC/N=C/c2c(C)cc(OCC)cc2O)c(O)c1
Injected dose (Rattus norvegicus [1]): 0.42% | Injected dose (Rattus norvegicus [2]): 7.73% | Injected dose (Rattus norvegicus [3]): 0.87% | Injected dose (Rattus norvegicus [4]): 0.91% | Injected dose (Rattus norvegicus [5]): 5.24% | Injected dose (Rattus norvegicus [6]): 29.5% | Injected dose (Rattus norvegicus [7]): 0.49% | Injected dose (Rattus norvegicus [8]): 3% | Injected dose (Rattus norvegicus [9]): 0.8% | Ratio [10]: 40.5 | Ratio [11]: 2.7 | Ratio [12]: 0.73 | Ratio [13]: 0.29 | Ratio [14]: 20.9 | Ratio [15]: 2.2 | Injected dose (Rattus norvegicus [16]): 2.42%

CC(C)c1ccc(O)c(/C=N/CCCNCCNCCC/N=C/c2cc(C(C)C)ccc2O)c1
Injected dose (Rattus norvegicus [1]): 1.21% | Injected dose (Rattus norvegicus [2]): 23.4% | Injected dose (Rattus norvegicus [3]): 0.55% | Injected dose (Rattus norvegicus [4]): 0.67% | Injected dose (Rattus norvegicus [5]): 6.02% | Injected dose (Rattus norvegicus [6]): 49.2% | Injected dose (Rattus norvegicus [7]): 0.36% | Injected dose (Rattus norvegicus [8]): 8.5% | Injected dose (Rattus norvegicus [9]): 1.06% | Ratio [10]: 8.6 | Ratio [11]: 0.75 | Ratio [13]: 0.16 | Ratio [15]: 0.54 | Injected dose (Rattus norvegicus [16]): 3.95%
